Values joined by “and” are separate entries in the source; they are usually repeats but may differ in a detail not shown here. Equal entries are not always repeated.
Target: T1, HPA (Helix pomatia, UniProt Q2F1K8)
T1 sequence (Q2F1K8 20-121): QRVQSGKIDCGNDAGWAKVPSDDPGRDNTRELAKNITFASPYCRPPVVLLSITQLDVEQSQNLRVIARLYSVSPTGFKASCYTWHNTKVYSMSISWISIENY
Test: Fluorescent microarray competition: Alexa Fluor 647-labeled HPA
Assay type: biochemical
Conditions: IC50,microarray (μM); SEM
In short: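 Glycoconjugates spotted in triplicate on NHS-coated glass slides from PBS pH 8.5 with 5% glycerol. Slides held 17−20 h at 70% humidity, then blocked 1 h at 37 °C in ethanolamine/boric acid/Tween 20 buffer pH 8.5. Probing in 16-well masks under slow agitation, then Tween-PBS washes. Scanned at 635 nm excitation. Mean fluorescence fitted against log competitor concentration.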

SMILES: CC(=O)N[C@H]1C(O)O[C@H](CO)[C@H](O)[C@@H]1O (stereo partly drawn) [GalNAc, N-acetyl-D-galactosamine]
- IC50: 180 µM and 301 µM and 687 µM and 449 µM

Reference: publication PMC6210076 (ACS Omega, 2018)
